Source: ChEMBL document CHEMBL1124344, “5-Piperazinylalkyl-2(3H)-oxazolones with neuroleptic activity” (J Med Chem, 1989)

Experiments:
Mus musculus [1] = assay: Inhibition of spontaneous motor activity in mice, by administering perorally; format: functional; conditions: po
How it was run: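 Mice in groups of five were dosed orally with gum arabic suspensions at 10 mL/kg after an overnight fast, with a vehicle control group. Locomotion was counted for 10 min in a photocell activity cage, in at least two groups per dose. ED50, by probit analysis, is the dose giving 50% inhibition against controls.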

Rattus norvegicus [2] = assay: Activity to evoke catalepsy in rats, by administering perorally at a dose of 200 mg/kg; format: functional; conditions: route oral
How it was run: (§1)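 Rats fasted overnight and given oral doses in arabic gum suspension (10 mL/kg), 1 h before screening or 1 and 5 h before profile testing. Forelegs placed on a horizontal bar 7 cm high, three times at 5-min intervals. Immobility of at least 15 s counts as catalepsy. ED50 is the dose giving catalepsy in 50% of rats, by probit analysis. Parenthetical entries give the maximal dose and percent activity.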

[3] = Lethal dose in mice (LD50) following i.p. dosing; format: toxicity, organism-based; conditions: mouse, in vivo, ip
How it was run: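 Acute toxicity tested in mice by the intraperitoneal route. LD50 is the dose killing 50% of treated mice, computed by Finney probit analysis; values are approximate.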

Rattus norvegicus [4] = assay: Antagonistic activity against apomorphine-induced stereotypy in rats, by administering perorally; format: functional; conditions: po
How it was run: (§2)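 Male rats fasted overnight and given oral doses in arabic gum suspension (10 mL/kg) 1 h, or 1 and 5 h, before challenge. Apomorphine 3 mg/kg iv, with stereotypy observed 20 min later. ED50 is the dose inhibiting stereotypy in 50% of rats, per Janssen's method. Parenthetical entries give the maximal dose and percent activity.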

Mus musculus [5] = assay: Antagonistic activity against amphetamine-induced Hypermobility in mice, by administering perorally at a dose of 100 mg/kg; format: functional; conditions: route oral
How it was run: (§3)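 Male mice in groups of five, fasted overnight, given oral drug in arabic gum suspension (10 mL/kg) 1 or 5 h ahead. Amphetamine 4 mg/kg ip given 30 min after drug. Ten minutes later locomotion is recorded for 15 min in a photocell actophotometer. ED50 is 50% reduction versus control hypermotility, by probit analysis. Parenthetical entries give the maximal dose and percent activity.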

Rattus norvegicus [6] = assay: Activity to evoke catalepsy in rats, by administering perorally at a dose of 100 mg/kg; format: functional; conditions: route oral, read-out: Inhibition; how it was run: as §1
Mus musculus [7] = assay: Inhibition of amphetamine-induced hypermobility in mice following p.o. administration.; format: functional; conditions: po
How it was run: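 Compounds were given orally to male mice (gum arabic suspension, 10 mL/kg, fasted) in groups of five. Amphetamine 4 mg/kg ip followed 30 min later. After another 10 min, motility was recorded for 15 min with a photocell actophotometer. ED50, by probit analysis, is the dose giving 50% reduction against controls.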

Rattus norvegicus [8] = assay: Antagonistic activity against apomorphine-induced stereotypy in rats, by administering perorally at a dose of 100 mg/kg; format: functional; conditions: route oral; how it was run: as §2
Mus musculus [9] = assay: Inhibition of spontaneous motor activity in mice, by administering perorally at a dose of 100 mg/kg; format: functional; conditions: route oral
How it was run: (§4)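 Mice fasted overnight, then dosed orally with compound (weighed as base) suspended in arabic gum, 10 mL/kg, with vehicle controls; 1 h pretreatment for screening tests, 1 or 5 h for others. Groups of five; locomotor activity counted 10 min in photocell activity cage, at least two groups per dose. ED50 = dose giving 50% inhibition versus controls, by probit analysis.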

Mus musculus [10] = assay: Inhibition of spontaneous motor activity in mice, by administering perorally at a dose of 125 mg/kg; format: functional; conditions: route oral; how it was run: as §4
Rattus norvegicus [11] = assay: Activity to evoke catalepsy in rats, by administering perorally at a dose of 50 mg/kg; format: functional; conditions: route oral; how it was run: as §1
Rattus norvegicus [12] = assay: Antagonistic activity against apomorphine-induced stereotypy in rats, by administering perorally at a dose of 50 mg/kg; format: functional; conditions: route oral; how it was run: as §2
Rattus norvegicus [13] = assay: Activity to evoke catalepsy in rats, by administering perorally at a dose of 20 mg/kg; format: functional; conditions: route oral, read-out: Inhibition; how it was run: as §1
Rattus norvegicus [14] = assay: Antagonistic activity against apomorphine-induced stereotypy in rats, by administering perorally at a dose of 20 mg/kg; format: functional; conditions: route oral; how it was run: as §2
Mus musculus [15] = assay: Antagonistic activity against amphetamine-induced Hypermobility in mice, by administering perorally at a dose of 20 mg/kg; format: functional; conditions: route oral; how it was run: as §3
Rattus norvegicus [16] = assay: Activity to evoke catalepsy in rats, by administering perorally; format: functional; conditions: po; how it was run: as §1
Rattus norvegicus [17] = assay: Antagonistic activity against apomorphine-induced stereotypy in rats, by administering perorally at a dose of 150 mg/kg; format: functional; conditions: route oral; how it was run: as §2
Rattus norvegicus [18] = assay: Activity to evoke catalepsy in rats, by administering perorally at a dose of 150 mg/kg; format: functional; conditions: route oral; how it was run: as §1
Rattus norvegicus [19] = assay: Activity to evoke catalepsy in rats, by administering perorally at a dose of 70 mg/kg; format: functional; conditions: route oral; how it was run: as §1
Mus musculus [20] = assay: Antagonistic activity against amphetamine-induced Hypermobility in mice, by administering perorally at a dose of 70 mg/kg; format: functional; conditions: route oral; how it was run: as §3
Mus musculus [21] = assay: Inhibition of spontaneous motor activity in mice, by administering perorally at a dose of 70 mg/kg; format: functional; conditions: route oral; how it was run: as §4

SMILES	ED50 (Mus musculus [1])	LD50 [3]	ED50 (Rattus norvegicus [4])	percent of rats showing catalepsy at 100 mg/kg (Rattus norvegicus [6])	ED50 (Mus musculus [7])	inhibition in vivo at 100 mg/kg (Rattus norvegicus [8])	further results
O=c1oc(CCN2CCN(c3ccccc3)CC2)c(-c2ccc(F)cc2)n1Cc1ccccc1	51 mg/kg	1000 mg/kg	200 mg/kg	–	–	–	inhibition in vivo at 200 mg/kg (Rattus norvegicus [2]): 0%; inhibition in vivo at 100 mg/kg (Mus musculus [5]): 40%
Cn1c(-c2ccc(F)cc2)c(CCN2CCN(c3ccccc3)CC2)oc1=O	19.5 mg/kg	750 mg/kg	112 mg/kg	0%	21 mg/kg	–	–
Oc1nc(-c2ccc(Cl)cc2)c(CN2CCN(c3ccccc3)CC2)o1	–	> 1000 mg/kg	–	0%	–	0%	inhibition in vivo at 100 mg/kg (Mus musculus [9]): 15%; inhibition in vivo at 100 mg/kg (Mus musculus [5]): 0%
O=c1oc(CCN2CCN(c3ccccc3)CC2)c(-c2ccc(F)cc2)n1-c1ccccc1	–	> 1000 mg/kg	–	0%	–	0%	inhibition in vivo at 125 mg/kg (Mus musculus [10]): 0%; inhibition in vivo at 100 mg/kg (Mus musculus [5]): 0%
Oc1nc(-c2ccc(F)cc2)c(CCN2CCN(c3cccc(Cl)c3)CC2)o1	58.5 mg/kg	> 1000 mg/kg	80 mg/kg	0%	54.1 mg/kg	–	–
Oc1nc(-c2ccc(F)cc2)c(CCN2CCN(c3cc(Br)cc(Br)c3)CC2)o1	15 mg/kg	1000 mg/kg	–	0%	5.4 mg/kg	0%	–
Cc1cccc(N2CCN(CCc3oc(O)nc3-c3ccc(F)cc3)CC2)c1	13.4 mg/kg	> 1000 mg/kg	–	–	7.3 mg/kg	–	inhibition in vivo at 50 mg/kg (Rattus norvegicus [11]): 0%; inhibition in vivo at 50 mg/kg (Rattus norvegicus [12]): 0%
Cc1ccc(-c2nc(O)oc2CCN2CCN(c3ccccc3)CC2)cc1	6.4 mg/kg	400 mg/kg	–	0%	2 mg/kg	0%	–
Oc1nc(-c2ccc(F)cc2)c(CCN2CCN(c3cccc(Cl)c3Cl)CC2)o1	12.5 mg/kg	90 mg/kg	–	–	–	–	percent of rats showing catalepsy at 20 mg/kg (Rattus norvegicus [13]): 0%; inhibition in vivo at 20 mg/kg (Rattus norvegicus [14]): 0%; inhibition in vivo at 20 mg/kg (Mus musculus [15]): 69%
Oc1nc(-c2ccccc2)c(CCN2CCN(c3ccccc3)CC2)o1	60 mg/kg	> 1000 mg/kg	200 mg/kg	–	51 mg/kg	–	ED50 (Rattus norvegicus [16]): 63 mg/kg
COc1cccc(N2CCN(CCc3oc(O)nc3-c3ccc(F)cc3)CC2)c1	10.8 mg/kg	500 mg/kg	–	–	7.6 mg/kg	–	inhibition in vivo at 50 mg/kg (Rattus norvegicus [11]): 30%; inhibition in vivo at 50 mg/kg (Rattus norvegicus [12]): 0%
O=C(c1ccccc1)n1c(-c2ccc(F)cc2)c(CCN2CCN(c3ccccc3)CC2)oc1=O	4 mg/kg	750 mg/kg	–	–	9.3 mg/kg	–	inhibition in vivo at 150 mg/kg (Rattus norvegicus [17]): 40%; inhibition in vivo at 150 mg/kg (Rattus norvegicus [18]): 0%
Oc1nc(-c2ccc(F)cc2)c(CCN2CCN(c3ccccc3Cl)CC2)o1	14.2 mg/kg	> 1000 mg/kg	–	30%	15 mg/kg	0%	–
Oc1nc(-c2ccc(F)cc2)c(CCN2CCN(c3cccc(C(F)(F)F)c3)CC2)o1	16.9 mg/kg	> 1000 mg/kg	–	0%	11.6 mg/kg	0%	–
COc1ccc(-c2nc(O)oc2CCN2CCN(c3ccccc3)CC2)cc1	–	350 mg/kg	47 mg/kg	–	–	–	inhibition in vivo at 70 mg/kg (Rattus norvegicus [19]): 0%; inhibition in vivo at 70 mg/kg (Mus musculus [20]): 27%; inhibition in vivo at 70 mg/kg (Mus musculus [21]): 26%
